Reference: paper PMC7495496 (DNA repair, 2019)
Positions count from the first letter of the chain named. Entries after “also recorded” stand apart in the source; their conditions may differ. Read-outs that look alike come from different tables or passages of the source. Each block holds one substance with its values, some of them ahead of it. Square brackets hold non-standard residues; d marks the D form. Ends that are not written are not given here. Phe(4-F) = N[C@@H](Cc1ccc(F)cc1)C(=O)O

Legend:
[1] = molecular target: T1, xlKu80 vWA (Xenopus laevis, UniProt Q6DDS9, C190S/DEL171-188); assay: 19F NMR binding study, xlKu80 vWA; details: 0.2 mM xlKu80 vWA; peptide 0.2, 0.4 and 1.0 mM; 25 °C; 150 mM NaCl, 25 mM HEPES
T1 sequence (Q6DDS9 with tags, fused parts or gaps DEL171-188/C190S limits assumed): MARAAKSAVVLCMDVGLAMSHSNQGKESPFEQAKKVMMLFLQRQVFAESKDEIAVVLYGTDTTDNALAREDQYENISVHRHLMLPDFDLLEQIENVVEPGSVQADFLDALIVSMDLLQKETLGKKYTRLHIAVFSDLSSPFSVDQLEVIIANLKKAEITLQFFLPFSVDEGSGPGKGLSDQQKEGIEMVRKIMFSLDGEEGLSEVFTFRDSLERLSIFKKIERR
Outline: (§1)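 Protein (0.2 mM; wild-type-derived or S229A vWA construct, His-tagged, expressed by autoinduction in E. coli BL21(DE3), Ni-NTA and gel filtration purified) titrated with XLF KBMX peptide carrying 4-fluoro-L-Phe at the penultimate position. Peptide stock held protease inhibitor cocktail. ¹⁹F spectra at 564.279 MHz, 25 °C. Internal standard 0.2 mM 4-fluorobenzamide (−34.9 ppm vs external TFA).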

[2] = molecular target: T2, xlKu80 vWA(S229A) (Xenopus laevis, UniProt Q6DDS9, C190S/DEL171-188/S229A); assay: 19F NMR binding study, xlKu80 vWA; details: for binding affinity change resulting from S229A mutation: xlKu80 vWA(S229A) compared with unmodified xlKu80 vWA
T2 sequence (Q6DDS9 with tags, fused parts or gaps DEL171-188/C190S/S229A limits assumed): T1 sequence (Q6DDS9 with tags, fused parts or gaps DEL171-188/C190S limits assumed) with S211A
Outline: as §1

[3] = molecular target: T2, xlKu80 vWA(S229A); assay: X-ray crystallography of xlKu80 vWA; type: binding; details: crystal of xlKu80 vWA(S229A)-KBMX^XLF, PDB: 6TYX, 1.90 Å
[4] = molecular target: fluorescein-labeled human APLF KBM peptide (human); assay: fluorescence polarisation
[5] = molecular target: fluorescein-labeled human APLF KBM peptide (human); assay: fluorescence polarisation; remark: listed apart in the source

- 19F NMR binding to xlKu80 vWA [1]: negligible
- binding affinity change resulting from S229A mutation ([2]; 19F NMR, listed as KBMX^XLF motif peptide): capable of binding
Substance: KBMX^XLF peptide: KBMX peptide from XLF (KPKKKAKGL[Phe(4-F)]M; not fully specified; printed as KPKKKAKGLF*M)
- binding affinity change resulting from S229A mutation ([2]; 19F NMR): increases dramatically; also recorded: dramatically increased affinity
- binding confirmed by X-ray crystallography [3]: further confirmed by X-ray crystallography

- 19F NMR linewidth in the presence of vWA(S229A) ([2]; 0.2 mM xlKu80 vWA(S229A), 1:1 ratio, 25 °C, 150 mM NaCl, 25 mM HEPES, 1 mM TCEP, 1 mM EDTA, 10 % D2O): 109 Hz
- exchange between 19F resonances of bound and free peptide ([2]; 19F NMR, 0.2 mM xlKu80 vWA(S229A) plus 0.2, 0.3, 0.4 mM peptide, 25 °C): slow exchange
Substance: KPKKKAKGLF*M [fluorinated XLF KBMX peptide]

- Kd [4]: 162 nM
- Kd [5]: 0.162 nM
Substance: human Ku80 von Willebrand domain (hsKu80 vWA), 1–240 aa, F47Q/F88Q/L234Q/F237Y (from UniProt P13010 1-240) (domain or fragment)

- Kd [4]: 131 nM
- Kd [5]: 0.131 nM
Substance: isolated Xenopus laevis Ku80 von Willebrand A-like domain (xlKu80 vWA) (domain or fragment)
